# Bridge positions count the residues as written; N and C are the ends. Square brackets hold non-standard residues; d marks the D form. I, II: the chains in the order shown. * marks the point of attachment. Ac6c = NC1(C(=O)O)CCCCC1; NHNH2 = NN*
# Experiments:
# [1] = system: E. coli ATCC 25922; test: MIC antibacterial assay; format: cell-based, Escherichia coli
# [2] = system: K. pneumoniae ATCC 13883; test: MIC antibacterial assay; format: cell-based, Klebsiella pneumoniae
# [3] = system: FADDI-KP028 (MDR); test: MIC antibacterial assay; format: cell-based, K. pneumoniae
# Summary of the method: (§1)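 Broth assay in 100% Mueller Hinton broth. Test compound was serially diluted from 250 to 4 μg ml−1 and mixed 1:1 by volume with a bacterial suspension of 2 × 10^6 cells per ml, then incubated 90 min at 37 °C. MIC was obtained by plotting maximal growth against concentration (Lambert and Pearson method). Run twice in duplicate; mean ± SD.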
# [4] = system: FADDI-AB156 (colistin-resistant, rifampin-resistant & MDR, XDR); test: MIC antibacterial assay; format: cell-based, A. baumannii; details: for MIC, FADDI-AB156: 100% MHB, 90 min, 37 °C, twice in duplicate, mean ± SD
# Summary of the method: as §1
# [5] = system: A. baumannii ATCC 19606; test: MIC antibacterial assay; format: cell-based, Acinetobacter baumannii; details: for MIC, A. baumannii 19606: 100% MHB, 90 min, 37 °C, twice in duplicate, mean ± SD
# [6] = system: A. baumannii 19606; test: Minimum bactericidal concentration; format: cell-based, Acinetobacter baumannii
# [7] = system: A. baumannii culture; test: Peptide stability in bacterial culture; format: in vitro ADME; details: 90 min incubation with A. baumannii culture
# [8] = system: panel of Gram-negative pathogens; test: Antibacterial testing, statements in words; format: cell-based; details: Table S2
# [9] = 100% MHB, 90 min, 37 °C, twice in duplicate, mean ± SD
compound,measurement,setting,value
CNC(C)C1CCC(N)C(OC2C(N)CC(N)C(OC3OCC(C)(O)C(NC)C3O)C2O)O1 (centres unmarked) [Gentamicin],MIC,"[1]; Escherichia coli, ATCC25922, 1.5 h, read-out: MIC, E. coli 25922",0.9 ± 0.1 µg/mL
same,MIC,"[2]; Klebsiella pneumoniae, ATCC13883, 1.5 h, read-out: MIC, K. pneumoniae 13883",0.1 ± 0.05 µg/mL
same,MIC,"[3]; Klebsiella pneumoniae, 1.5 h, read-out: MIC, FADDI-KP028",> 250 µg/mL
same,MIC,"[4]; Acinetobacter baumannii, 1.5 h, read-out: MIC, FADDI-AB156",> 250 µg/mL
same,MIC,"[5]; Acinetobacter baumannii, ATCC19606, 1.5 h, read-out: MIC, A. baumannii 19606",2.7 ± 0.2 µg/mL
same,MBC,"[6]; Acinetobacter baumannii, 19606, read-out: Bactericidal MBC, A. baumannii 19606",4.6 ± 0.3 µg/mL
I: H-[Ac6c]RPDKPRPYLPRPRPPRPVRC-NHNH2 / II: H-[Ac6c]RPDKPRPYLPRPRPPRPVRC-NHNH2 (disulfide I:21-II:21) [compound 2],"MIC, E. coli 25922",[1]; [9],3.1 ± 0.1 (0.6) μg ml^−1
same,"MIC, K. pneumoniae 13883",[2]; [9],5.1 ± 0.8 (1.0) μg ml^−1
same,"MIC, FADDI-KP028",[3]; [9],111.3 ± 0.3 (21.5) μg ml^−1
same,"MIC, FADDI-AB156",[4],59.2 ± 0.2 (11.4) μg ml^−1
same,"MIC, A. baumannii 19606",[5],30.8 ± 3.3 (5.9) μg ml^−1
same,peptide stability in A. baumannii culture (RP-HPLC trace),[7],reduced
Colistin,"MIC, FADDI-AB156",[4],12.6 ± 1.6 (10.9) μg ml^−1
same,"MIC, A. baumannii 19606",[5],0.5 ± 0.04 (0.4) μg ml^−1
same,"Bactericidal MBC, A. baumannii 19606","[6]; CFU assay, twice in duplicate, mean ± SD",0.8 ± 0.02 (0.7) μg ml^−1
Fc1c(F)c(F)c(-c2c(F)c(F)c(F)c(F)c2F)c(F)c1F [Decafluorobiphenyl],antibacterial activity of the linkers alone,[8],no antibacterial activity
Fc1c(F)c(F)c(F)c(F)c1F [Hexafluorobenzene],antibacterial activity of the linkers alone,[8],no antibacterial activity

# — paper PMC8864714 (Chemical Science, 2022)
